How the values were obtained:
[1] = Inhibition of disc eversion in Drosophila melanogaster imaginal disc cells at 18 uM in presence of spermidine; assay type: functional
Method in brief: (§1)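 Larvae are Oregon-R, from eggs laid for 24 h at 25 °C on cornmeal medium with bromophenol blue. About 30 leg imaginal discs per culture are cultured 15 h at 25 °C in 1 mL minimal Robb's medium (pH 7.2) with 1 µg/mL 20-hydroxyecdysone and 18 µM compound. Spermidine at 100 µM is added as competitor where stated.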

[2] = Inhibition of PAT assessed as cytotoxicity against CHO cells; assay type: cell-based; conditions: Cricetulus griseus
polyamine transporter = test: Ratio of IC50 for polyamine transporter deficient […] cells to IC50 for CHO cells; assay type: cell-based, Cricetulus griseus; conditions: chinese hamster, polyamine transporter deficient […] cells and CHO cells; read-out: Ratio IC50
Method in brief: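 The ratio is the IC50 in the polyamine-transport-deficient CHO-MG line (MGBG-resistant after ethylmethanesulfonate mutagenesis) divided by the IC50 in parental CHO cells.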

[3] = Inhibition of disc eversion in Drosophila melanogaster imaginal disc cells at 18 uM; assay type: functional; method in brief: as §1
[4] = Cytotoxicity against polyamine transporter deficient […] cells; assay type: ADME, cell-based; conditions: Cricetulus griseus
L1210 = test: Cytotoxicity against mouse L1210 cells; assay type: functional, cell-based
[5] = Cytotoxicity against Drosophila melanogaster imaginal disc cells by Trypan blue exclusion test; assay type: cell-based
Method in brief: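 Oregon-R Drosophila melanogaster leg imaginal discs are dissected in Ringer's with 0.1% BSA and cultured 15 h at 25 °C in minimal Robb's medium (pH 7.2). The medium holds 18 µM conjugate and 1 µg/mL 20-hydroxyecdysone. Viability of noneverted disc cells is then judged by Trypan blue exclusion, with everted control discs for comparison.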

| Structure (SMILES) | inhibition at 18 µM [1] [%] | IC50 [2] [µM] | selectivity ratio (polyamine transporter) | inhibition at 18 µM [3] [%] | IC50 [4] [µM] | IC50 (L1210) [µM] | Activity [5] |
| --- | --- | --- | --- | --- | --- | --- | --- |
| NCCCCNCc1c2ccccc2cc2ccccc12 | 100 | 7.7 | 1 | 78.4 | 7.6 | – | – |
| CCN(CCCNCCCN)Cc1c2ccccc2cc2ccccc12 | 100 | 5.3 | 0.8 | 88.5 | 4 | 2.2 | – |
| NCCCNCc1c2ccccc2cc2ccccc12 | 100 | 2.3 | 1 | 95.2 | 2.4 | 2.2 | – |
| CCN(CCCCNCCCCN)Cc1c2ccccc2cc2ccccc12 | – | – | 1 | 5.5 | 21.9 | – | – |
| NCCCCNCCCNCc1c2ccccc2cc2ccccc12 | 9.9 | 2.5 | 3.5 | 7.8 | 8.8 | 0.7 | – |
| CCN(CCCN)Cc1c2ccccc2cc2ccccc12 | 90 | 7.7 | 0.9 | 75.7 | 6.6 | 5.1 | – |
| NCCCCNCCCCNCc1c2ccccc2cc2ccccc12 | 8.7 | 0.45 | 148 | 97.6 | 66.7 | – | Toxic |
| NCCCNCCCNCc1c2ccccc2cc2ccccc12 | 100 | 1.9 | 1.8 | 85.4 | 3.4 | – | – |
| NCCCNCCCCNCc1c2ccccc2cc2ccccc12 | 23.8 | 0.4 | 24 | 73.9 | 9.5 | 0.4 | Toxic |
| NCCCCNCCCN [SPERMIDINE] | – | – | – | 4.8 | – | – | – |

Reference: ChEMBL document CHEMBL1140719, “A Drosophila model to identify polyamine-drug conjugates that target the polyamine transporter in an intact epithelium” (J Med Chem, 2008)
